Experimental data: ChEMBL document CHEMBL1146511, “Cytotoxic compounds from Mundulea chapelieri from the Madagascar Rainforest” (J Nat Prod, 2004)
In brackets after ≈: the same amount, converted by molar mass.

Each molecule was assayed on A2780 (assay: Cytotoxicity against human A2780 cells).
Type: functional, cell-based
Summary of the method: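 A2780 human ovarian cancer cells; growth-inhibition assay run per an earlier published protocol, with actinomycin D as positive control; value is the concentration that inhibited growth by 50% (IC50).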

| Structure (SMILES) | IC50 |
| --- | --- |
| CC1(C)C=Cc2c(c3c(c4c2O[C@H](c2ccccc2)CC4=O)OC(C)(C)C=C3)O1 | 33 µg/mL (≈ 85 µM) |
| CC1(C)C=Cc2c(c3c(c4c2O[C@H](c2ccccc2)[C@@H](O)C4=O)OC(C)(C)C=C3)O1 | 20 µg/mL (≈ 49.4 µM) |
| C=C[C@@]1(C)C[C@@H](OC(C)=O)[C@H](C(C)(C)O)C[C@@H]1C(=C)C | 17 µg/mL (≈ 60.6 µM) |
| COc1cc(OC)c2c(c1CC=C(C)C)O[C@H](c1ccccc1)CC2=O [CANDIDONE] | 23 µg/mL (≈ 65.3 µM) |
| CC(C)=CCc1c(O)c2c(c3c1OC(C)(C)C=C3)O[C@H](c1ccccc1)[C@@H](O)C2=O [ISOMUNDULINOL] | 18 µg/mL (≈ 44.3 µM) |
| CC(C)=CCc1c2c(c(O)c3c1O[C@H](c1ccccc1)[C@@H](O)C3=O)C=CC(C)(C)O2 [MUNDULINOL] | 25 µg/mL (≈ 61.5 µM) |
| COc1c(-c2coc3cc4c(cc3c2=O)CC(O)C(C)(C)O4)ccc2c1C=CC(C)(C)O2 (stereo unspecified) [MUNDULONE] | 13 µg/mL (≈ 29.9 µM) |
| COc1c(-c2coc3cc4c(cc3c2=O)C=CC(C)(C)O4)ccc2c1C=CC(C)(C)O2 [MUNETONE] | 20 µg/mL (≈ 48 µM) |
| C=C(C)[C@H]1Cc2c(ccc3c2O[C@@H]2COc4cc(OC)c(OC)cc4[C@]2(O)C3=O)O1 [ROTENOLONE] | 0.5 µg/mL (≈ 1.22 µM) |
| C=C(C)[C@H]1Cc2c(ccc3c2O[C@@H]2COc4cc(OC)c(OC)cc4[C@@H]2C3=O)O1 [ROTENONE] | 0.7 µg/mL (≈ 1.77 µM) |
| COc1cc2c(cc1OC)[C@]1(O)C(=O)c3ccc4c(c3O[C@@H]1CO2)C=CC(C)(C)O4 [TEPHROSIN] | 9.1 µg/mL (≈ 22.2 µM) |
